Data as given in ChEMBL document CHEMBL4513216, “Probing the Open Global Health Chemical Diversity Library for Multistage-Active Starting Points for Next-Generation Antimalarials” (ACS Infect Dis, 2020).

Assay: Toxicity liver stage against HepG2, at 10uM
Format: cell-based
Design: test concentration 10 uM, cell line HepG2-A16-CD81EGFP
Details: human, HepG2-A16-CD81EGFP cells; read-out: INHIBITION
Method in brief: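 Uninfected HepG2-A16-CD81EGFP cells, 3 × 10^3 per well, 1536-well, plated on prespotted compound at 10 μM final, parasite-free screening media added to match infected plates; puromycin 10 μM positive, DMSO 0.5% negative; run in parallel with 48 h PbLuc assay at 37 °C, 5% CO2; viability by CellTiter-Glo luminescence, normalized to controls.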

CC(C)CC(NC(=O)OC(C)(C)C)C(N)=O (stereo unspecified)
cytotoxicity at 10 µM: 3.29%

CC(=O)N1CCOC[C@H](OCC(=O)N(C)C)C1
cytotoxicity at 10 µM: -1.13%

CN1CCN(CC[C@@H]2CC[C@H](O)[C@@H](C(=O)Nc3ccccc3)O2)CC1
cytotoxicity at 10 µM: -7.1%

CC1=Nc2c(c(=O)[nH]n2C2CCCC2)C(c2cccnc2)S1 (stereo unspecified)
cytotoxicity at 10 µM: -0.955%

Cn1cnc(S(=O)(=O)NCC2CCN(C(=O)Oc3ccccc3)CC2)c1
cytotoxicity at 10 µM: -11.1%

CC(=O)N1CC2C[C@]2(NC(=O)c2ccco2)C1 (stereo partly specified)
cytotoxicity at 10 µM: -2.36%

CS(=O)(=O)N1CC2(CCN(C(=O)c3csnn3)CC2)c2ccccc21
cytotoxicity at 10 µM: 7.88%

O=C1C[C@H]2[C@@H](CCN2C(=O)c2cscn2)N1Cc1cccnc1
cytotoxicity at 10 µM: -0.184%

CN(C)C[C@@H]1C[C@@H]2CN(C(=O)Cc3cccs3)CC[C@@H]2N1C
cytotoxicity at 10 µM: 0.375%

CCOCC(=O)N1CCC[C@]2(C[C@@H](OCc3ccncc3)CO2)C1
cytotoxicity at 10 µM: 14.5%

Cc1cccc(CO[C@@H]2C[C@H]3CN(C(=O)c4cnccn4)CCN3C2)n1
cytotoxicity at 10 µM: -1.79%

Cc1cc(=O)[nH]c(=O)n1COCc1ccccc1
cytotoxicity at 10 µM: -12.5%

CCCc1noc(C2CCN(C(=O)C3CCCO3)CC2)n1 (stereo unspecified)
cytotoxicity at 10 µM: 0.12%

Cn1cccc1C(=O)N1CCCC1c1ccc(CN2CCOCC2)cn1 (stereo unspecified)
cytotoxicity at 10 µM: 1.43%

O=S1(=O)NC(c2ccnc(N3CCOCC3)n2)=Nc2ccccc21
cytotoxicity at 10 µM: 10.8%

COCCCNc1ncc(-c2cccc(F)c2)c(-c2nccn2C)n1
cytotoxicity at 10 µM: 8.97%

O=C(Cn1cnc2cc3c(cc21)OCCCO3)NC1CCCCC1
cytotoxicity at 10 µM: 5.68%

CCn1ncc(C(=O)NCCc2nc(-c3ccc(C)cc3)n[nH]2)c1C
cytotoxicity at 10 µM: 8%

COc1cccc(CNCc2cccnc2)c1
cytotoxicity at 10 µM: -1.13%

Cc1nnc(Nc2cccc(C3CCN(CCO)CC3)n2)s1
cytotoxicity at 10 µM: 2.37%

Cc1ccccc1CN(C)C(=O)CCc1nc(-c2nnc[nH]2)no1
cytotoxicity at 10 µM: -42.1%

COc1ccc2nc(C3CC3)cc(C(=O)NCC(=O)N(C)C)c2c1
cytotoxicity at 10 µM: -3.41%

COC(=O)c1cccc(C(=O)N(C)Cc2ccsc2)c1
cytotoxicity at 10 µM: 10.7%

Cc1nc(-c2ccncc2)nc(N(C)CCc2ccncc2)c1C
cytotoxicity at 10 µM: 11.6%

O=C(Cn1cccn1)NCC1CCCN(Cc2ccccc2)C1 (stereo unspecified)
cytotoxicity at 10 µM: -16.2%

CC(C)Cn1cc(NC(=O)NC(C)(C)c2nccs2)cn1
cytotoxicity at 10 µM: 7.44%

CC(C)CCC(=O)N1CCN(C(C)c2nnc(CC(C)C)o2)CC1 (stereo unspecified)
cytotoxicity at 10 µM: -8.82%

CN(CC(O)C(F)(F)F)C(=O)Nc1cccc(Cn2cccn2)c1 (stereo unspecified)
cytotoxicity at 10 µM: 5.79%

O=C(NCCc1coc(-c2ccc(F)cc2)n1)NCC1CCOC1 (stereo unspecified)
cytotoxicity at 10 µM: -1.94%

Cc1n[nH]c(C2CN(C(=O)CCOCC(F)(F)F)CCO2)n1 (stereo unspecified)
cytotoxicity at 10 µM: -12.9%

O=C(Nc1nnc(C(F)F)s1)NC(CCO)c1cccs1 (stereo unspecified)
cytotoxicity at 10 µM: -3.44%

CC(=O)Nc1nc(CN2CCCC2Cn2cccn2)cs1 (stereo unspecified)
cytotoxicity at 10 µM: -14.4%

CS(=O)(=O)CCn1ccc(NC(=O)CCc2cccc(F)c2)n1
cytotoxicity at 10 µM: -7.37%

N#CC1(NC(=O)COC(=O)Cn2cccn2)CCCC1
cytotoxicity at 10 µM: 8.89%

CC(C)(C)NS(=O)(=O)c1ccccc1CNCc1cccc(O)c1
cytotoxicity at 10 µM: -7.43%

CCOC1CCCN(C(=O)c2[nH]nc(C3CC3)c2Br)C1 (stereo unspecified)
cytotoxicity at 10 µM: -5.4%

CC(C(=O)N(C)C1CCCCC1)S(=O)(=O)Cc1csc(-c2cccs2)n1 (stereo unspecified)
cytotoxicity at 10 µM: -4.27%

Cc1cc(CC(=O)NC2CCCN(c3ccccc3F)C2=O)n[nH]1 (stereo unspecified)
cytotoxicity at 10 µM: 1.46%

Cc1nsc(N2CCCN(C(=O)c3ccc4[nH]ccc4c3)CC2)n1
cytotoxicity at 10 µM: 0.997%

CC(Cn1cccn1)NS(=O)(=O)Cc1ccc(F)cc1 (stereo unspecified)
cytotoxicity at 10 µM: 7.28%

NC(=O)C1(CNC(=O)CCc2ccc(Cl)s2)CCOCC1
cytotoxicity at 10 µM: 9.09%

CC(NC(=O)N(C)Cc1ccncc1)c1nncn1C (stereo unspecified)
cytotoxicity at 10 µM: 2.57%

COCCNC(=O)[C@@H]1CCO[C@@H]2CCN(c3ccc(C)nn3)C[C@@H]21
cytotoxicity at 10 µM: -73.2%

CCCOC1CCCN(c2ccnc(C(=O)NCc3ccco3)c2)C1 (stereo unspecified)
cytotoxicity at 10 µM: 5.58%

Cc1ccc(Oc2ncccc2CNC2CCSCC2)cn1
cytotoxicity at 10 µM: -8.22%

Cc1[nH]nc(CCC(=O)NCC2COc3ccccc3C2)c1C (stereo unspecified)
cytotoxicity at 10 µM: -43.4%

O=C(c1ccoc1)N1CCc2ncnc(NCc3ccccn3)c2CC1
cytotoxicity at 10 µM: 0.224%

CCCc1nnc(NCCn2nc(C)c(Cl)c2C)o1
cytotoxicity at 10 µM: 1.89%

CN(CCCc1nccn1C)c1nccc(-c2cc(C(=O)O)ccn2)n1
cytotoxicity at 10 µM: -4.9%

Cc1ccc(CNC(=O)c2cc(CN3CCC(O)CC3)on2)s1
cytotoxicity at 10 µM: -48.5%

CCn1c(C)nnc1SCCNc1cc(N2CCOCC2)ncn1
cytotoxicity at 10 µM: 0.801%

COc1ccccc1OC1CN(C(=O)C(c2ccc(F)cc2)N(C)C)C1 (stereo unspecified)
cytotoxicity at 10 µM: 1.42%

CN(C)C(=O)N1CCN(Cc2ccc3occc3c2)[C@H]2CS(=O)(=O)C[C@H]21
cytotoxicity at 10 µM: -4.37%

Cc1n[nH]c(C)c1CN1CCC(c2cc(C(C)C)n[nH]2)CC1
cytotoxicity at 10 µM: -6.88%

COc1cc(Cl)cc(C(=O)N2CCC3(CC2)CNC(=O)C3)c1
cytotoxicity at 10 µM: -18.1%

O=C1NC2(CCN(C(=O)c3ccc(Cl)cc3)CC2)CC1c1ccccc1 (stereo unspecified)
cytotoxicity at 10 µM: -12.2%

O=C(COCc1ccccc1)N1CCN(c2ccc(Cl)cn2)CC1
cytotoxicity at 10 µM: -5.98%

COc1ncc(-c2ccc(NC(C)=O)cc2)c(OC)n1
cytotoxicity at 10 µM: -8.64%

CCC1(O)CCCN(c2ncnc3c2c(C)nn3C)C1 (stereo unspecified)
cytotoxicity at 10 µM: 2.14%

Cc1cc2c(cc1CN1CCCCC1CCn1ccnc1C)OCO2 (stereo unspecified)
cytotoxicity at 10 µM: 3.09%

O=C(c1cncc(N2CCC(O)(CO)CC2)n1)N1CCCC1
cytotoxicity at 10 µM: -7.71%

Fc1ccccc1Cc1noc(CN2CCCC(CN3CCCC3)C2)n1 (stereo unspecified)
cytotoxicity at 10 µM: -12.3%

CNc1nc(CNC(=O)Nc2cccc(C(C)OC)c2)cs1 (stereo unspecified)
cytotoxicity at 10 µM: -13.3%

Cc1cc(CN2CCN(C(=O)NC(C)c3ccc(C)o3)CC2)on1 (stereo unspecified)
cytotoxicity at 10 µM: -8.72%

COCCc1noc(CN(C)C(=O)c2cccc(N3CCCC3=O)c2)n1
cytotoxicity at 10 µM: -9.91%

Cc1nc(CN2CCOC(c3nc(C(C)C)n[nH]3)C2)oc1C (stereo unspecified)
cytotoxicity at 10 µM: -7.98%

Cc1csc(N2CCN(C(=O)CCNc3ncccn3)CC2)n1
cytotoxicity at 10 µM: -10.1%

Cc1ccc(CN2CCc3ncnc(-c4cccnc4)c3CC2)o1
cytotoxicity at 10 µM: 1.06%

Cc1ccc(CN2CCOC3(COCCN(Cc4ccncc4)C3)C2)o1 (stereo unspecified)
cytotoxicity at 10 µM: -109%

CN(C)C[C@@H]1C[C@@H]2CN(c3ncc(F)cn3)CC[C@@H]2N1C
cytotoxicity at 10 µM: 4.53%

CCCN1CCC2(C1)c1ccccc1S(=O)(=O)N2C (stereo unspecified)
cytotoxicity at 10 µM: 9.04%

Cn1ccnc1C(=O)N1CCC2(CCN2CC2CC2)C1 (stereo unspecified)
cytotoxicity at 10 µM: 11.8%

CN1CCCn2c(nc(CNC(=O)c3nccn3C)cc2=O)C1
cytotoxicity at 10 µM: 4.68%

CN(C)[C@@H]1CN(C(=O)Cc2ccccc2)[C@@H]2CCCO[C@H]12
cytotoxicity at 10 µM: 3.31%

CN(C)CCNC(=O)c1ccn(-c2ccc3ccccn23)n1
cytotoxicity at 10 µM: -0.0395%

CN1CC2(CCN(Cc3ccoc3)CC2)COc2ccccc2S1(=O)=O
cytotoxicity at 10 µM: -1.48%

COCC(=O)NCC1CCC(c2nnc(-c3ccncc3)o2)CC1 (stereo unspecified)
cytotoxicity at 10 µM: -3.49%

O=C(CC1CCCCC1)N1C[C@@H]2CC[C@H]1CN(Cc1cccnc1)C2
cytotoxicity at 10 µM: -0.662%

CC(C)=CCN1C[C@@H]2CC[C@H]1CN(C(=O)CSc1ccncc1)C2
cytotoxicity at 10 µM: -0.591%

O=C(C1CCS(=O)(=O)CC1)N1C[C@@H]2CC[C@H]1CN(Cc1ccccc1)C2
cytotoxicity at 10 µM: -2.22%

CNc1ccccc1C(=O)N(C)CCc1ccccc1
cytotoxicity at 10 µM: -1.76%
